Results taken from ChEMBL document CHEMBL4715825, “Synthesis and biological evaluations of marine oxohexadecenoic acids: PPARα/γ dual agonism and anti-diabetic target gene effects” (Eur J Med Chem, 2018).
The source made the active and inactive calls.

Assays:
[1] = target: T1, Peroxisome proliferator-activated receptor gamma (Homo sapiens) (UniProt P37231); test: Agonist activity at recombinant human PPARgamma LBD (205 to 505 residues) expressed in African green monkey COS-1 cells at 25 to 50 uM incubated for 18 hrs by luciferase reporter gene assay; type: cell-based; details: filed as agonist, dose 25-50 µM
T1 sequence (whole entry): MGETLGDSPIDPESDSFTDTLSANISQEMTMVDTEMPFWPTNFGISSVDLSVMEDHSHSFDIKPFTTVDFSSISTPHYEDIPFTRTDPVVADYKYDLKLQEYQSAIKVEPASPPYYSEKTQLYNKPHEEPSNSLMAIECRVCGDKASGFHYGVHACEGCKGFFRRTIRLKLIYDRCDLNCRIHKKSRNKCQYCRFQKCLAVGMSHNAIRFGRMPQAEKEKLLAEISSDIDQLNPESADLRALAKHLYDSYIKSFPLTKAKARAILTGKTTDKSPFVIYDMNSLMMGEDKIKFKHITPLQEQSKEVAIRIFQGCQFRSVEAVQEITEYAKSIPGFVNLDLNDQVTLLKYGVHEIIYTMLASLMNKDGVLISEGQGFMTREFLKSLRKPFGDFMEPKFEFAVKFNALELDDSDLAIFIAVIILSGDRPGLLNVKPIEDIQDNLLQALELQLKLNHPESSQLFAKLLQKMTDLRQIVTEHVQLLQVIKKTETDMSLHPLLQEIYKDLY
Summary of the method: (§1)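 Transient Gal4 one-hybrid assay in COS-1 cells (7×10^4 per well), transfected 24 h after seeding. Plasmids were Gal4-DBD fused to the human nuclear receptor LBD, a 5×UAS-SV40 luciferase reporter and pRL-CMV Renilla control. Ligand in DMSO (final 0.1%) was added 5 h post-transfection. Dual-luciferase activity was read after 18 h, expressed as RLU, from three biological replicates in quadruplicate.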

[2] = target: T1, Peroxisome proliferator-activated receptor gamma (Homo sapiens); test: Agonist activity at human PPARgamma in 8 day differentiated human SGBS cells assessed as decrease in […] gene expression at 25 uM incubated for 24 hrs by SYBR-green based qPCR analysis; type: cell-based; details: filed as agonist
[3] = target: T2, Peroxisome proliferator-activated receptor alpha (Homo sapiens) (UniProt Q07869); test: Agonist activity at recombinant human PPARalpha LBD (168 to 468 residues) expressed in African green monkey COS-1 cells at 25 to 50 uM incubated for 18 hrs by luciferase reporter gene assay; type: cell-based; details: filed as agonist, dose 25-50 µM; summary of the method: as §1
T2 sequence (whole entry): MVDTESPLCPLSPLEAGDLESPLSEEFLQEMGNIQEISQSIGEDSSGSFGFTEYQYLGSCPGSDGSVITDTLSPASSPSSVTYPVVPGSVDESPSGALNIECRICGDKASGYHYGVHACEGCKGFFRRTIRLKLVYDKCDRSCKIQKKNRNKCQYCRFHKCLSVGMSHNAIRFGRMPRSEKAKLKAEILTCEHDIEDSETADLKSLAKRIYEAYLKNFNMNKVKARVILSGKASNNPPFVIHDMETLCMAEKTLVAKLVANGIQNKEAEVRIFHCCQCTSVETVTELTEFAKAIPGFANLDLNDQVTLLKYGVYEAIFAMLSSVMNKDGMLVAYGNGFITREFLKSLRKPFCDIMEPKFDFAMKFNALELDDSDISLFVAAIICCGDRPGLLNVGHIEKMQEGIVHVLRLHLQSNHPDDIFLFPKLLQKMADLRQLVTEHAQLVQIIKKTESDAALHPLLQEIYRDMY

COS-1 = test: Agonist activity at recombinant full length human PPARalpha/gamma/RXRalpha expressed in African green monkey COS-1 cells assessed as induction of PLIN1 driven luciferase reporter activity at 25 uM incubated for 18 hrs by dual luciferase reporter gene assay; type: cell-based; details: filed as agonist
Summary of the method: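 COS-1 cells were kept in DMEM/10% FBS at 37 °C, 5% CO2, and seeded at 7×10^4 per well. After 24 h they were lipofected with full-length PPAR and RXR expression plasmids, a PLIN1- or CPT1A-driven luciferase reporter and pRL-CMV Renilla control. Compound in DMSO (final 0.1%) was added 5 h later. After 18 h, cells were lysed for Dual-Luciferase readout. Three biological replicates were run in quadruplicate.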

SGBS [4] = test: Induction of adipogenesis in 8 day differentiated human SGBS cells assessed as increase in volume of lipid droplets at 25 uM measured upto 12 days by oil-O-red staining based inverted microscopic analysis; type: functional, cell-based; details: time day <=12
Summary of the method: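 SGBS cells were differentiated in Quickdiff for 4 days, supplemented with 25 µM oxo-fatty acid or 2 µM rosiglitazone, then in 3FC to day 8. Controls were DMSO (0.025%) or BSA (4.2 µM). Cells were fixed in 4% paraformaldehyde for 15 min and stained 15 min with Oil Red O for neutral lipids. They were imaged by inverted microscope at 10× and 40×. Three biological replicates were run in duplicate.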

[5] = target: T2, Peroxisome proliferator-activated receptor alpha (Homo sapiens); test: Agonist activity at human PPARalpha in human HuH-7 cells assessed as increase in ANGPTL4 gene expression at 50 uM incubated for 24 hrs by SYBR-green based qPCR analysis; type: cell-based; details: filed as agonist
Summary of the method: (§2)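 Cells were seeded at 2×10^5 per well and treated 24 h later with compound in DMSO (final 0.1%). The next day, cells were washed and scraped into RLT buffer. RNA was isolated, and target gene mRNA was quantified by SYBR-green qPCR with specific primers.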

SGBS [6] = test: Induction of adipogenesis in 8 day differentiated human SGBS cells assessed as increase in SCD1 mRNA expression at 25 uM measured upto 12 days by qRT-PCR analysis; type: functional, cell-based; details: time day <=12
Summary of the method: (§3)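 SGBS cells were grown to confluence (day 0). Quickdiff medium was supplemented with compound or rosiglitazone for 4 days, followed by 3FC medium. DMSO or DMSO:BSA served as control. RNA was harvested on days 0, 4, 8 and 12, and expression was measured by SYBR-green qPCR. Data are mean ± SEM of at least three biological replicates in duplicate.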

SGBS [7] = test: Induction of adipogenesis in 8 day differentiated human SGBS cells assessed as increase in CD36 mRNA expression at 25 uM measured upto 12 days by qRT-PCR analysis; type: functional, cell-based; details: time day <=12; summary of the method: as §3
[8] = target: T1, Peroxisome proliferator-activated receptor gamma (Homo sapiens); test: Agonist activity at human PPARgamma in 8 day differentiated human SGBS cells assessed as increase in SLC2A4 gene expression at 25 uM incubated for 24 hrs by SYBR-green based qPCR analysis; type: cell-based; details: filed as agonist
[9] = target: T2, Peroxisome proliferator-activated receptor alpha (Homo sapiens); test: Agonist activity at human PPARalpha in 8 day differentiated human SGBS cells assessed as increase in […] gene expression at 25 uM incubated for 24 hrs by SYBR-green based qPCR analysis; type: cell-based; details: filed as agonist
Summary of the method: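 SGBS preadipocytes were seeded at passage P6-P8 and grown to confluence. They were differentiated for 4 days in Quickdiff (3FC plus dexamethasone, IBMX and rosiglitazone), then kept in 3FC with medium renewed every fourth day. On day 8, cells were stimulated for 24 h in 3FC with compound:BSA or rosiglitazone. SYBR-green qPCR used gene-specific primers. Data are mean ± SEM of three biological replicates in duplicate.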

[10] = target: T2, Peroxisome proliferator-activated receptor alpha (Homo sapiens); test: Agonist activity at human PPARalpha in human HuH-7 cells assessed as increase in ACSL3 gene expression at 50 uM incubated for 24 hrs by SYBR-green based qPCR analysis; type: cell-based; details: filed as agonist; summary of the method: as §2
[11] = target: T2, Peroxisome proliferator-activated receptor alpha (Homo sapiens); test: Agonist activity at human PPARalpha in human HuH-7 cells assessed as increase in PLIN1 gene expression at 50 uM incubated for 24 hrs by SYBR-green based qPCR analysis; type: cell-based; details: filed as agonist; summary of the method: as §2

Measured: Activity

CCCCCCCC(=O)/C=C/CCCCCC(=O)O
not listed: [11]
active: all other assays above

CCCCC/C=C/C(=O)CCCCCCCC(=O)O
not listed: COS-1 | [10]
active: all other assays above
